Consider 29 compounds from ChEMBL document CHEMBL4024762, “Discovery of N-(3-Carbamoyl-5,5,7,7-tetramethyl-5,7-dihydro-4H-thieno[2,3-c]pyran-2-yl)-lH-pyrazole-5-carboxamide (GLPG1837), a Novel Potentiator Which Can Open Class III Mutant Cystic Fibrosis Transmembrane Conductance Regulator (CFTR) Channels to a High Extent” (J Med Chem, 2018).

Series [1] has as its system Cystic fibrosis transmembrane conductance regulator (Homo sapiens), P13569 [G551D]. The experiment in a line: (§1) Potentiation of CFTR G551D mutant (unknown origin) expressed in HEK293 cells incubated for 10 mins in presence of forskolin measured for 2 mins by YFP halide assay. The series is classed as cell-based. The arrangement: concentration or dose not given beside the values. A digest of the protocol: (§2)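 HEK293 cells transfected with the mutant CFTR (G551D, G178R, S549N or R117H) and YFP (H148Q/I152L/F47L), seeded directly after transfection, then 24 h at 37°C. Treated 10 min at room temperature with 10 µM forskolin plus potentiator. Fluorescence read for 2 min across addition of NaI buffer (375 mM NaI). Activity = 1-(F/F0).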

Series [2] deals with Cystic fibrosis transmembrane conductance regulator (Homo sapiens), P13569 [F508del]. The experiment in a line: (§3) Potentiation of CFTR F508del mutant (unknown origin) expressed in human CFBE41o cells incubated for 10 mins in presence of forskolin measured for 7 secs by YFP halide assay. The format is cell-based. Details: concentration or dose not given beside the values. In short, it runs like this:
(§4)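 CFBE41o- cells (CF bronchial line) transduced by adenovirus with F508del CFTR and YFP (H148Q/I152L/F47L). Cells held 24 h at 27°C, then treated 10 min at room temperature with 10 µM forskolin plus potentiator. YFP fluorescence read for 7 s across addition of NaI buffer (137 mM NaI). Activity = 1-(F/F0).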

For series [3], the target named is Cystic fibrosis transmembrane conductance regulator (Homo sapiens, UniProt P13569, F508DEL). The series is described as §3. The series is classed as cell-based. In short, it runs like this:
as §4

The target of series [4] is Cystic fibrosis transmembrane conductance regulator (Homo sapiens, UniProt P13569, G551D). Described as §1. The format is cell-based. A digest of the protocol:
as §2

The nature of series [5]: Unbound intrinsic clearance in rat microsomes. The series is classed as ADME, Microsome. A digest of the protocol:
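Intrinsic clearance in liver microsomes or hepatocytes, corrected for non-specific binding using fraction unbound in microsomes (Fu,mic) or in hepatocyte incubations (Fu,inc).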

Another series is filed under the species Homo sapiens. The series can be described thus: Selectivity ratio of EC50 for CFTR G551D mutant (unknown origin) to EC50 for CFTR F508del mutant (unknown origin).

Chain of Cystic fibrosis transmembrane conductance regulator (Homo sapiens, UniProt P13569, F508DEL) (P13569 as listed by the source): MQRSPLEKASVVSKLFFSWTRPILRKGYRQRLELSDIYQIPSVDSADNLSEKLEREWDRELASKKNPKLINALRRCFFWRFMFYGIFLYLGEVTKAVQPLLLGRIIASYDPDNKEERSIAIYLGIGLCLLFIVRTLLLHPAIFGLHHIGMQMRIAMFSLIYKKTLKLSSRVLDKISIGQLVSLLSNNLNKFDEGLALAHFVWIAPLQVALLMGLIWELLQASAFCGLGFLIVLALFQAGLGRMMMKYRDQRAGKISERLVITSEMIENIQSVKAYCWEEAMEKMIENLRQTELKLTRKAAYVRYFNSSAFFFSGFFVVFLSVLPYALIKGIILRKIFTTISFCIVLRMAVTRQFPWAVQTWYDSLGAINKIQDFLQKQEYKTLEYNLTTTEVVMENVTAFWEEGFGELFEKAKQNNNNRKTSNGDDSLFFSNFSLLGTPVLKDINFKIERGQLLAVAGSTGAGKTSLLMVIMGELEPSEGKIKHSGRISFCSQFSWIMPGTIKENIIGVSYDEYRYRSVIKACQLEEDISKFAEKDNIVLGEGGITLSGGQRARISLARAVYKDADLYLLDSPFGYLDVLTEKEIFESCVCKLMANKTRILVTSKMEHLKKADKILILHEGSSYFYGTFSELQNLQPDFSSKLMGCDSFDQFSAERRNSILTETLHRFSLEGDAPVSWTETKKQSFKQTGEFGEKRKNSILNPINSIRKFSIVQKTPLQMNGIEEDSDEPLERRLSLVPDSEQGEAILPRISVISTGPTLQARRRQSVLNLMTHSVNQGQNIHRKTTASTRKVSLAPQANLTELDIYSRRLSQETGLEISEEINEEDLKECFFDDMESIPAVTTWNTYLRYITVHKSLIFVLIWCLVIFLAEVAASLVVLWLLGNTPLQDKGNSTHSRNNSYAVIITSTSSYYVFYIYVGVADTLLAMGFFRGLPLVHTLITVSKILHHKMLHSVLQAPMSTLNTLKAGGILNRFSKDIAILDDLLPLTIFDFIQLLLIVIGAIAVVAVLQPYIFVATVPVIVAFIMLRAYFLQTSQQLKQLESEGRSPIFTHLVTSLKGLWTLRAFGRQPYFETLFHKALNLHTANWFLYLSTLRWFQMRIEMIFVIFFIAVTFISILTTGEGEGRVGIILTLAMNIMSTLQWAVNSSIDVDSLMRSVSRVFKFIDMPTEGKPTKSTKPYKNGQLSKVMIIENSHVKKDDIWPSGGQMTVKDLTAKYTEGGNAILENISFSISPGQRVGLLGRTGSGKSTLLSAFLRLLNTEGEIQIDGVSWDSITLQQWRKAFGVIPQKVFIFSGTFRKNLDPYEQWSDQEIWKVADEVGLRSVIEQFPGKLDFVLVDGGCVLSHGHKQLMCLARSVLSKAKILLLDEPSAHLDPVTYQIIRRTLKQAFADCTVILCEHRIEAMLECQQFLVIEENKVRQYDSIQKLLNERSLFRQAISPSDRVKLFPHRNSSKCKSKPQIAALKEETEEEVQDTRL
Chain of Cystic fibrosis transmembrane conductance regulator (Homo sapiens), P13569 [F508del] (P13569 as listed by the source): as above
Chain of Cystic fibrosis transmembrane conductance regulator (Homo sapiens), P13569 [G551D] (P13569 whole entry G551D): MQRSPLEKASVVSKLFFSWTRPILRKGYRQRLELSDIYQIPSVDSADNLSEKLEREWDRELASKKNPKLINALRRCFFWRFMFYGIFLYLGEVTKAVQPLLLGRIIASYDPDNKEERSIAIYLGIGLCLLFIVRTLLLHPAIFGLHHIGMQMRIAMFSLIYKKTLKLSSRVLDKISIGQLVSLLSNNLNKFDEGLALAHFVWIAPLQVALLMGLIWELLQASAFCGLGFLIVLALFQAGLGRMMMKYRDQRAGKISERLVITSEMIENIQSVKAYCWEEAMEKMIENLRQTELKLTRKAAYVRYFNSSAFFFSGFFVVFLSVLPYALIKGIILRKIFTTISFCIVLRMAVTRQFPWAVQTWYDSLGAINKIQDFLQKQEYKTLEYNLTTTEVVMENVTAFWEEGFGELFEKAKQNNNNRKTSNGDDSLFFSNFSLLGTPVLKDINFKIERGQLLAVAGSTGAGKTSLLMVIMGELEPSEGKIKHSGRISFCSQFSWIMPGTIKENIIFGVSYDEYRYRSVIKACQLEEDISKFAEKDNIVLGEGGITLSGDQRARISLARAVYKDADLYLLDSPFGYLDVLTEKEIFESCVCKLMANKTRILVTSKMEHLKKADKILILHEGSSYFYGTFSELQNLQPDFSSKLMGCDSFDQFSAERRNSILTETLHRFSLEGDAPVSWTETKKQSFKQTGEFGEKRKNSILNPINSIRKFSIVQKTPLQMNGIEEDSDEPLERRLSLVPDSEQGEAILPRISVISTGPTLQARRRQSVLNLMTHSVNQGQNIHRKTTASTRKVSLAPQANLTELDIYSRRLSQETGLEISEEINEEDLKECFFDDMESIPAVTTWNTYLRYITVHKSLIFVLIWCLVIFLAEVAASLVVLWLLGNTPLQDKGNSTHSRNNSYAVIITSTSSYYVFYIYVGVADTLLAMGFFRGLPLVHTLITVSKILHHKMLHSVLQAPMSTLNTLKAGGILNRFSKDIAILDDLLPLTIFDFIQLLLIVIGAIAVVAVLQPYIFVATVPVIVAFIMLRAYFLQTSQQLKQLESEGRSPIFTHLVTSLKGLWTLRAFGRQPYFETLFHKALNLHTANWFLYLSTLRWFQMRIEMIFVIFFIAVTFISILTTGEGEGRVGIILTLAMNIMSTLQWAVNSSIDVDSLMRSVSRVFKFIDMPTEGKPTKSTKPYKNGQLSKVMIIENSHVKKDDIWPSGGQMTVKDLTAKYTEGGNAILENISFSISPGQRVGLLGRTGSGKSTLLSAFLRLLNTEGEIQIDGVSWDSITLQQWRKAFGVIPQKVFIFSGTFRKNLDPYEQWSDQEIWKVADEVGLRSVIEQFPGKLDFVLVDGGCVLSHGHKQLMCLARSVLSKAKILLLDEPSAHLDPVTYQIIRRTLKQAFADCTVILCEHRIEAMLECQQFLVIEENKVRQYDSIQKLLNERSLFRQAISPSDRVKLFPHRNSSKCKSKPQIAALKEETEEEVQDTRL
Chain of Cystic fibrosis transmembrane conductance regulator (Homo sapiens, UniProt P13569, G551D) (P13569 whole entry G551D): as above

Regarding `Cc1n[nH]c(C(=O)Nc2sc3c(c2C(N)=O)CC(C)(C)OC3(C)C)c1Cl`, the Activity in series [1] was 68%; in series [2] it was 92%.

`CC1(C)Cc2c(sc(NC(=O)c3cccnc3O)c2C(N)=O)C(C)(C)O1`: the EC50 in series [3] came out at 190 nM.

Consider `CC1(C)Cc2c(sc(NC(=O)c3ccccc3O)c2C(N)=O)C(C)(C)O1`, for which the figures for the Activity in series [1] and in series [2] were 52% and 111%, respectively. Besides, the EC50 in series [3] was found to be 4 nM.

For `CC1(C)Cc2c(sc(NC(=O)c3cc(C(F)(F)F)[nH]n3)c2C(N)=O)C(C)(C)O1`, the EC50 in series [4] was 130 nM; in series [3], 3 nM.

In the case of `Cc1cc(C(=O)Nc2sc3c(c2C(N)=O)CC(C)(C)OC3(C)C)[nH]n1`, the Activity in series [1] was 73%; in series [2], 81%. In series [3], the half-maximal effective concentration (EC50) is 13 nM.

Take `CC1(C)Cc2c(sc(NC(=O)c3[nH]ncc3Cl)c2C(N)=O)C(C)(C)O1`: the Activity is 77% in series [1] and 96% in series [2]. In series [3], the EC50 turned out to be 2 nM.

As to `CC1(C)Cc2c(sc(NC(=O)c3cc(C(F)(F)F)n[nH]3)c2C(N)=O)C(C)(C)O1`, the Activity stood at 49% in series [1] and 107% in series [2].

For the compound `CC1(C)Cc2c(sc(NC(=O)C3(CO)CC3)c2C(N)=O)C(C)(C)O1`, the 50% effective concentration (EC50) was 1320 nM in series [4] and 15 nM in series [3]. Besides, the Activity in series [1] is 57%; in series [2], 105%.

In the case of `CC1(C)Cc2c(sc(NC(=O)C(C)(C)O)c2C(N)=O)C(C)(C)O1`, the EC50 in series [3] stood at 16 nM.

Take `Cc1ccc(C(=O)Nc2sc3c(c2C(N)=O)CCOC3)s1`: the Activity in series [2] was 74%. The EC50 in series [3] was 778 nM.

Regarding `CC1(C)Cc2c(sc(NC(=O)c3ccccc3NS(C)(=O)=O)c2C(N)=O)C(C)(C)O1`, in series [3], the EC50 came out at 147 nM.

For the compound `CC1(C)Cc2c(sc(NC(=O)C(C)(C)CO)c2C(N)=O)C(C)(C)O1`, the EC50 in series [3] was 75 nM.

For the compound `CC1Cc2c(sc(NC(=O)c3ccccc3O)c2C(N)=O)C(C)O1` (stereo not drawn), the results for the EC50 in series [4] and in series [3] were 236 nM and 4 nM, respectively. Moreover, the results for the Activity in series [1] and in series [2] were 36% and 98%, respectively.

Turning to `Cc1ccc(C(=O)Nc2sc3c(c2C(N)=O)CCNC3)s1`, the Activity in series [2] was determined as 3%.

On to `CC1(C)Cc2c(sc(NC(=O)C3CCNC3=O)c2C(N)=O)C(C)(C)O1` (stereo not drawn), for which the EC50 in series [3] worked out at 101 nM.

For the compound `CC1(C)Cc2c(sc(NC(=O)c3cn[nH]c3)c2C(N)=O)C(C)(C)O1`, the EC50 in series [3] was 125 nM.

Regarding `CC1(C)Cc2c(sc(NC(=O)[C@H](O)C(C)(C)C)c2C(N)=O)C(C)(C)O1`, the Activity in series [1] is 31%; in series [2] it was 95%. Besides, the EC50 in series [3] was 127 nM.

For `Cc1cn[nH]c1C(=O)Nc1sc2c(c1C(N)=O)CC(C)(C)OC2(C)C`, the EC50 is 123 nM in series [4] and 2 nM in series [3]. For the same compound, the results for the Activity in series [1] and in series [2] were 83% and 96%, respectively.

With `CC1(C)Cc2c(sc(NC(=O)C3(O)CC3)c2C(N)=O)C(C)(C)O1`, the EC50 in series [3] was 23 nM.

Regarding `NC(=O)c1c(NC(=O)c2ccccc2Cl)sc2c1CCCC2`, the concentration giving a half-maximal response (EC50) was greater than 10000 nM in series [4] and 326 nM in series [3]. The Activity in series [1] was determined as 18%; in series [2], 71%. In addition, the CL free in series [5] was determined as 1400 mL/min/kg.

Take `CC1(C)Cc2c(sc(NC(=O)[C@@H](O)C(C)(C)C)c2C(N)=O)C(C)(C)O1`: the results for the EC50 in series [4] and in series [3] were 421 nM and 2.7 nM, respectively. Moreover, the figures for the Activity in series [1] and in series [2] were 50% and 95%, respectively.

Regarding `Cc1[nH]nc(C(=O)Nc2sc3c(c2C(N)=O)CC(C)(C)OC3(C)C)c1Cl`, the EC50 worked out at 199 nM in series [4] and 11 nM in series [3].

Regarding `CC1(C)Cc2c(sc(NC(=O)c3ccccc3O)c2C(N)=O)CO1`, the EC50 was determined as 490 nM in series [4] and 13 nM in series [3]. Also, the Activity in series [1] came out at 51%; in series [2], 93%.

With `Cc1ccc(C(=O)Nc2sc3c(c2C(N)=O)CCCC3)s1`, the Activity in series [2] was 72%. The EC50 in series [3] is 652 nM.

As to `CC1(C)Cc2c(sc(NC(=O)c3nnc[nH]3)c2C(N)=O)C(C)(C)O1`, in series [3], the concentration giving a half-maximal response (EC50) stood at 467 nM.

On to `CC(C)(C)c1cc(C(C)(C)C)c(NC(=O)c2c[nH]c3ccccc3c2=O)cc1O` [IVACAFTOR], for which the EC50 in series [4] was found to be 1300 nM; in series [3] it was 126 nM. Further, the Activity in series [1] stood at 50%; in series [2], 100%.

As for `CC(C)(C)CC(O)C(=O)Nc1sc2c(c1C(N)=O)CC(C)(C)OC2(C)C` (stereo not drawn), the Activity in series [1] came to 58%; in series [2], 102%. Besides, the Ratio EC50 in the series listed under Homo sapiens was 2000. The concentration for a half-maximal effect (EC50) in series [3] worked out at 0.54 nM.

For `CC1(C)Cc2c(sc(NC(=O)Cc3ccn[nH]3)c2C(N)=O)C(C)(C)O1`, the half-maximal effective concentration (EC50) in series [3] was 136 nM.

Take `CC1(C)Cc2c(sc(NC(=O)C3CNC(=O)C3)c2C(N)=O)C(C)(C)O1` (stereo not drawn): in series [3], the EC50 was greater than 10000 nM.
